From ChEMBL document CHEMBL1140381, “Design and studies of novel 5-substituted alkynylpyrimidine nucleosides as potent inhibitors of mycobacteria” (2005)
Values after ≈ are worked out from the molar mass of the structure shown.

Assays:
Format in all cases: functional
Mycobacterium avium [1] = test: Inhibition of growth of Mycobacterium avium (ATCC 25291) was determined using microplate alamar blue assay at 50 ug/mL concentration with compound dissolved in DMSO
Summary of the method: (§1)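 MABA in 7H9GC medium; M. bovis BCG or M. avium ATCC 25291 frozen inocula at 2.5 × 10⁵ CFU/mL final, 100× DMSO stocks diluted into medium. Incubated 6 days, then alamar blue plus 20% Tween-80 added once bacteria-only wells turned pink, read 24 h later by fluorescence. % inhibition = […]. Triplicate wells, three experiments, mean reported.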

Mycobacterium avium [2] = test: Inhibition of growth of Mycobacterium avium (ATCC 25291) was determined using microplate alamar blue assay at 100 ug/mL concentration with compound dissolved in DMSO; summary of the method: as §1
Mycobacterium avium [3] = test: Minimum inhibitory concentration against Mycobacterium avium (ATCC 25291)
Summary of the method: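 Alamar blue microplate assay in 7H9GC. BCG or M. avium ATCC 25291 at 2.5 × 10⁵ CFU/mL final, exposed to compound at 100, 50, 10 and 1 µg/mL in triplicate. Reagent added after 6+ days once growth controls turned pink, read after 24 h visually and by fluorescence. MIC₉₀ taken as the lowest concentration giving ~90% growth inhibition.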

Mycobacterium avium [4] = test: Inhibition of growth of Mycobacterium avium (ATCC 25291) was determined using microplate alamar blue assay at 2 ug/mL concentration with compound dissolved in DMSO
Mycobacterium avium [5] = test: Inhibition of growth of Mycobacterium avium (ATCC 25291) was determined using microplate alamar blue assay at 10 ug/mL concentration with compound dissolved in DMSO; summary of the method: as §1

CCCCCCCCCCC#Cc1cn([C@H]2C[C@H](O)[C@@H](CO)O2)c(=O)[nH]c1=O
inhibition at 50 µg/mL (Mycobacterium avium [1]): 0%
inhibition at 100 µg/mL (Mycobacterium avium [2]): 75%

CC[C@H]1OC(=O)[C@H](C)[C@@H](O[C@H]2C[C@@](C)(OC)[C@@H](O)[C@H](C)O2)[C@H](C)[C@@H](O[C@@H]2O[C@H](C)C[C@H](N(C)C)[C@H]2O)[C@](C)(OC)C[C@@H](C)C(=O)[C@H](C)[C@@H](O)[C@]1(C)O [CLARITHROMYCIN]
MIC90 (Mycobacterium avium [3]): 2 µg/mL (≈ 2.67 µM)
inhibition at 2 µg/mL (Mycobacterium avium [4]): 95%

CCCCCCCCCCC#Cc1cn([C@H]2C[C@H](O)[C@@H](CO)O2)c(=O)nc1N
MIC90 (Mycobacterium avium [3]): 100 µg/mL (≈ 255 µM)
inhibition at 10 µg/mL (Mycobacterium avium [5]): 10%
inhibition at 50 µg/mL (Mycobacterium avium [1]): 60%
inhibition at 100 µg/mL (Mycobacterium avium [2]): 100%

CCCCCC#Cc1cn([C@H]2C[C@H](O)[C@@H](CO)O2)c(=O)[nH]c1=O
inhibition at 100 µg/mL (Mycobacterium avium [2]): 25%

CCCCCCCCC#Cc1cn([C@H]2C[C@H](O)[C@@H](CO)O2)c(=O)[nH]c1=O
inhibition at 100 µg/mL (Mycobacterium avium [2]): 30%

CO[C@H]1/C=C/O[C@@]2(C)Oc3c(C)c(O)c4c(O)c(c(/C=N/N5CCN(C)CC5)c(O)c4c3C2=O)NC(=O)/C(C)=C\C=C\[C@H](C)[C@H](O)[C@@H](C)[C@@H](O)[C@@H](C)[C@H](OC(C)=O)[C@@H]1C [RIFAMPIN]
MIC90 (Mycobacterium avium [3]): 2 µg/mL (≈ 2.43 µM)
inhibition at 2 µg/mL (Mycobacterium avium [4]): 90%

CCCCCCCCCCCCC#Cc1cn([C@H]2C[C@H](O)[C@@H](CO)O2)c(=O)[nH]c1=O
inhibition at 50 µg/mL (Mycobacterium avium [1]): 30%
inhibition at 100 µg/mL (Mycobacterium avium [2]): 75%

CCCCCCCCC#Cc1cn([C@H]2C[C@H](O)[C@@H](CO)O2)c(=O)nc1N
inhibition at 10 µg/mL (Mycobacterium avium [5]): 20%
inhibition at 50 µg/mL (Mycobacterium avium [1]): 50%
inhibition at 100 µg/mL (Mycobacterium avium [2]): 75%
